From ChEMBL document CHEMBL1131239, “Orally active benzamide antipsychotic agents with affinity for dopamine D2, serotonin 5-HT1A, and adrenergic alpha1 receptors” (J Med Chem, 1998) come the findings set out here.

Experiment [1] has as its target T1, Adrenergic receptor alpha-1 (Rattus norvegicus, UniProt P15823+P23944+P43140).
T1 sequence (P15823 whole entry): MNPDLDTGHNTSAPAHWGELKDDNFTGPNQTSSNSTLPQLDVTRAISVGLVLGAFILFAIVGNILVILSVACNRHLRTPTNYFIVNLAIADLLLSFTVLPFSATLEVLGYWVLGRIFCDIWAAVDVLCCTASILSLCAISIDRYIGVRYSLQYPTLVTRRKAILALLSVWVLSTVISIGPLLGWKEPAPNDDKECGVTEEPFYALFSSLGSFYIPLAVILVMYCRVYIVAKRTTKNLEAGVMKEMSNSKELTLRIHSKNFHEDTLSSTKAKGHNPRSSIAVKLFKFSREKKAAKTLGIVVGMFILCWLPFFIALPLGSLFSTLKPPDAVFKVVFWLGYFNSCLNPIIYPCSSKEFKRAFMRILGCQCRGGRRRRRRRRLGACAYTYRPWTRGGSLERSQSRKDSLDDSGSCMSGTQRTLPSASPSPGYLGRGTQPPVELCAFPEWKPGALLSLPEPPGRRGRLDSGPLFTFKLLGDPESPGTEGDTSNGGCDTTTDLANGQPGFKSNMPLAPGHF
T1 sequence (P23944 whole entry): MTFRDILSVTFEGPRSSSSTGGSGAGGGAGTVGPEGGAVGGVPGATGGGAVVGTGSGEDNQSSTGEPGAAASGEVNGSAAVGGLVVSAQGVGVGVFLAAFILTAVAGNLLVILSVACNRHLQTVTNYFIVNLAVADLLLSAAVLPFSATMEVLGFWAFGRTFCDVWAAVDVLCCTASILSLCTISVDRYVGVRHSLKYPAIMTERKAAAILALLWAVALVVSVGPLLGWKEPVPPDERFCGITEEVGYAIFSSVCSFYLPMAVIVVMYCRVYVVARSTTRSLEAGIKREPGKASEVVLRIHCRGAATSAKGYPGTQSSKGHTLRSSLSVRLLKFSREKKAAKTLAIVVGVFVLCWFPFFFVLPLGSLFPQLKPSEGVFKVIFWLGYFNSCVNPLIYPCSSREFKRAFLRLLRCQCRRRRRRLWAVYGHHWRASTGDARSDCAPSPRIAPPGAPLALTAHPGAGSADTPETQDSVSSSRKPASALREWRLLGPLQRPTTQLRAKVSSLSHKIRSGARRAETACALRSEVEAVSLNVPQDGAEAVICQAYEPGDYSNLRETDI
T1 sequence (P43140 whole entry): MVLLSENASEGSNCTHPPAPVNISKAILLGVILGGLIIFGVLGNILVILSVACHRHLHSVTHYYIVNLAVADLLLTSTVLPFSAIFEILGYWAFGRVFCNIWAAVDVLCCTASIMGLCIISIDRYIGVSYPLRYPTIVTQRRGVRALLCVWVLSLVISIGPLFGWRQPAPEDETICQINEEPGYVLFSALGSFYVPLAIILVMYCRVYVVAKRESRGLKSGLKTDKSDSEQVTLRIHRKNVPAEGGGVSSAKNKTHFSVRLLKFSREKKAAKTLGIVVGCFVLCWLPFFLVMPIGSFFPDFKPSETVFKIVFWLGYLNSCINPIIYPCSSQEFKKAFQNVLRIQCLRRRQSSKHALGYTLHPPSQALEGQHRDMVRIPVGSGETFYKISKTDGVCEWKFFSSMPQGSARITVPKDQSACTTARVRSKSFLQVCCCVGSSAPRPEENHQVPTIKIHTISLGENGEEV
Description: Binding affinity against Alpha-1 adrenergic receptor from rat cerebral cortex. In kind it is tissue-based.

Experiment [2] relates to Rattus norvegicus. The experiment can be described thus: compound was tested for antipsychotic activity by conditioned avoidance response(CAR) assay in rats with a pretreatment period of 30 min upon intra peritoneal administration at a concentration of 15 mg/kg. In kind it is functional. The gist of the method:
(§1)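 Trained rats (N = 4) were run in 1-h sessions on two consecutive days, with the experimenter blind to drug and dose. Fed rats had food and water until placed in the test chambers. Fasted rats had no food overnight before the experiment.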

The subject of experiment [3] is Rattus norvegicus. The experiment can be described thus: compound was tested for antipsychotic activity by conditioned avoidance response(CAR) assay in rats with a pretreatment period of 240 min upon peroral administration. The class given is functional. The note with it: po. The method in brief:
as §1

Experiment [4] has as its system Rattus norvegicus. The experiment can be described thus: Percent catalepsy in male Spargue-Dawley rat at pretreatment time 60 mins and when administered ip at dose 50 mg/kg (1/5L denotes that one rat out of five died during the course of experiment). The class given is functional. As to conditions: route intraperitoneal. The gist of the method:
(§2)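 Catalepsy scored in groups of five rats per drug treatment, with the experimenter blind to drug and dose, in a quiet room. Each session included two control groups: saline (or vehicle) as negative control and haloperidol 2 mg/kg as positive control. Deaths during the experiment were recorded as lethality (e.g., 3/5L) in place of percent catalepsy.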

Experiment [5] has as its system Rattus norvegicus. Description: compound was tested for antipsychotic activity by conditioned avoidance response(CAR) assay in rats with a pretreatment period of 30 min upon intra peritoneal administration. The class given is functional. The gist of the method:
as §1

Experiment [6] relates to Rattus norvegicus. Description: compound was tested for antipsychotic activity by conditioned avoidance response(CAR) assay in rats with a pretreatment period of 60 min upon peroral administration. The note with it: po. In kind it is functional. The gist of the method: as §1
In experiment [7] the test system is Rattus norvegicus. Description: compound was tested for antipsychotic activity by conditioned avoidance response(CAR) assay in rats with a pretreatment period of 60 min upon peroral administration at a concentration of 10 mg/kg. The class given is functional. The note with it: route oral. The gist of the method: as §1
The target of experiment [8] is T2, 5-hydroxytryptamine receptor 1A (Rattus norvegicus, UniProt P19327).
T2 sequence (P19327 whole entry): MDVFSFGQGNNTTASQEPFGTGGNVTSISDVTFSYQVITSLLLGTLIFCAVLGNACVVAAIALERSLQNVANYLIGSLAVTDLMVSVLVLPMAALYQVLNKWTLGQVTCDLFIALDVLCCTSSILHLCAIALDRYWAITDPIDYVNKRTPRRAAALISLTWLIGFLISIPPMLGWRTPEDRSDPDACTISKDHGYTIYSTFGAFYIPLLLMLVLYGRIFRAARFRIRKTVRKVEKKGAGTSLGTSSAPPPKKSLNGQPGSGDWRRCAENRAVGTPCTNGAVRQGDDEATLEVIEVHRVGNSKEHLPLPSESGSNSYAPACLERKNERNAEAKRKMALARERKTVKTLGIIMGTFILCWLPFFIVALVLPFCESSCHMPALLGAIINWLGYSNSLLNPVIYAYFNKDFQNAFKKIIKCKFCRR
Description: Compound was evaluated for its binding affinity against 5-hydroxytryptamine 1A receptor from rat cerebral cortex. The class given is tissue-based.

Experiment [9] concerns Rattus norvegicus. The experiment can be described thus: compound was tested for antipsychotic activity by conditioned avoidance response(CAR) assay in rats with a pretreatment period of 30 min upon intra peritoneal administration at a concentration of 1 mg/kg. In kind it is functional. The gist of the method: as §1
The test system of experiment [10] is Rattus norvegicus. Description: compound was tested for antipsychotic activity by conditioned avoidance response(CAR) assay in rats with a pretreatment period of 30 min upon intra peritoneal administration at a concentration of 15 mg/kg. The class given is functional.
In experiment [11] the test system is Rattus norvegicus. Description: Percent catalepsy in male Spargue-Dawley rat at pretreatment time 240 mins and when administered ip at dose 50 mg/kg (4/5L denotes that four rats out of five died during the course of experiment). The note with it: route intraperitoneal. The class given is functional. The gist of the method: as §2
In experiment [12] the test system is Rattus norvegicus. Description: compound was tested for antipsychotic activity by conditioned avoidance response(CAR) assay in rats with a pretreatment period of 30 min upon intra peritoneal administration at a concentration of 13.4 mg/kg. In kind it is functional. The gist of the method: as §1
Experiment [13] concerns Rattus norvegicus. Description: compound was tested for antipsychotic activity by conditioned avoidance response(CAR) assay in rats with a pretreatment period of 30 min upon intra peritoneal administration at a concentration of 7.5 mg/kg. In kind it is functional. The method in brief: as §1
Experiment [14] relates to Rattus norvegicus. The experiment can be described thus: Percent catalepsy in male Spargue-Dawley rat at pretreatment time 60 mins and when administered ip at dose 50 mg/kg (3/5L denotes that three rats out of five died during the course of experiment). In kind it is functional. The note with it: route intraperitoneal. The gist of the method: as §2
For experiment [15], the system named is Rattus norvegicus. The experiment can be described thus: Percent catalepsy in male Spargue-Dawley rat at pretreatment time 240 mins and when administered ip at dose 50 mg/kg. The class given is functional. As to conditions: route intraperitoneal. The method in brief:
(§3)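 Catalepsy in rats, groups of five per drug treatment, scored blind to drug and dose. Each session included a saline or vehicle negative control and a haloperidol 2 mg/kg positive control. Deaths during the experiment were recorded in the catalepsy column as number dead out of five.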

For experiment [16], the system named is Rattus norvegicus. Description: Percent catalepsy in male Spargue-Dawley rat at pretreatment time 60 mins and when administered ip at dose 50 mg/kg. The class given is functional. The note with it: route intraperitoneal. The method in brief: as §3
In experiment [17] the test system is Rattus norvegicus. The experiment can be described thus: compound was tested for antipsychotic activity by conditioned avoidance response(CAR) assay in rats with a pretreatment period of 30 min upon intra peritoneal administration at a concentration of 5 mg/kg. The class given is functional. The gist of the method:
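Rat conditioned avoidance test modified from Martin et al. Trained rats (N = 4) were run in 1-h sessions on two consecutive days. Fed animals had food and water until placed in the test chambers. Dosing was ip with 30 min pretreatment, and activity was expressed as percent inhibition at the stated dose.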

Experiment [18] has as its system Rattus norvegicus. Description: compound was tested for antipsychotic activity by conditioned avoidance response(CAR) assay in rats with a pretreatment period of 240 min upon intra peritoneal administration at a concentration of 2.5 mg/kg. In kind it is functional. The method in brief:
as §1

Experiment [19] deals with Rattus norvegicus. Description: compound was tested for antipsychotic activity by conditioned avoidance response(CAR) assay in rats with a pretreatment period of 60 min upon peroral administration at a concentration of 20 mg/kg. In kind it is functional. As to conditions: route oral.
For experiment [20], the system named is Rattus norvegicus. Description: compound was tested for antipsychotic activity by conditioned avoidance response(CAR) assay in rats with a pretreatment period of 240 min upon peroral administration at a concentration of 20 mg/kg. In kind it is functional. The note with it: route oral. The method in brief: as §1
Experiment [21] deals with Rattus norvegicus. Description: compound was tested for antipsychotic activity by conditioned avoidance response(CAR) assay in rats with a pretreatment period of 30 min upon intra peritoneal administration at a concentration of 2.5 mg/kg. In kind it is functional. The gist of the method: as §1
For experiment [22], the system named is Rattus norvegicus. Description: compound was tested for antipsychotic activity by conditioned avoidance response(CAR) assay in rats and pretreatment period of 60 min upon peroral administration. In kind it is functional. As to conditions: po. The method in brief:
as §1

Take `O=C(c1cccc(CN2CCNCC2)c1)N1CCCCC1`: the Ki in experiment [1] is greater than 1000 nM. For the same compound, the inhibition in vivo at 15 mg/kg in experiment [2] is -30.2%.
For the compound `CC(C)Oc1ccccc1C1CCN(Cc2cccc(C(=O)N3CCCCC3)c2)CC1`, the ED50 in experiment [3] was found to be 7.93 mg/kg; in experiment [5] it was 0.75 mg/kg; in experiment [6], 7.69 mg/kg. In experiment [1], this compound came in with a Ki of 2.2 nM. For the same compound, the Catalepsy in experiment [4] was 26.3%.
`CC(C)Oc1ccccc1N1CCN(Cc2cccc(C(=O)N3CCc4ccccc43)c2)CC1`: the Ki in [1] turned out to be 1.7 nM; in [8] it was 3.4 nM. Also, the inhibition in vivo at 10 mg/kg in experiment [7] was -1.4%. Moreover, in experiment [9], the inhibition in vivo at 1 mg/kg is -1.6%. In addition, the inhibition in vivo at 15 mg/kg in [10] was -95.8%.
As to `CC(C)Oc1ccccc1N1CCN(Cc2cccc(C(=O)N3CCCC3)c2)CC1`, the Ki in experiment [1] was 1.9 nM; in experiment [8], 3.6 nM. Further, the Catalepsy in experiment [11] and in experiment [14] was 0% each time. Besides, the inhibition in vivo at 13.4 mg/kg in experiment [12] was -79.4%. The inhibition in vivo at 7.5 mg/kg in experiment [13] was -98.3%. Besides, the inhibition in vivo at 1 mg/kg in experiment [9] was -44.8%.
Regarding `CCN(CC)C(=O)c1cccc(CN2CCN(c3ccccc3OC(C)C)CC2)c1`, the Catalepsy was 36.8% in [15] and 76.9% in experiment [16]. Further, in experiment [17], the inhibition in vivo at 5 mg/kg was -96.2%. Further, the Ki stood at 4.4 nM in [1] and 2.1 nM in experiment [8]. Besides, the inhibition in vivo at 2.5 mg/kg is -44.4% in experiment [18] and -60% in [21]. Also, the inhibition in vivo at 20 mg/kg in [19] is -93.4%; in experiment [20] it was -44.6%. Also, the inhibition in vivo at 1 mg/kg in experiment [9] was -65.1%. In addition, the inhibition in vivo at 15 mg/kg in experiment [10] is -94.5%.
As to `CC(C)Oc1ccccc1N1CCN(Cc2ccc(CN3CCCCC3=O)n2C)CC1` [RWJ-25730], the ED50 in experiment [22] came to 34.7 mg/kg.

A word on the Ki: it is the equilibrium dissociation constant of an inhibitor or competing ligand from its target. A higher Ki goes with weaker binding. For orientation: inhibition in vivo means the relative decrease from the control value, in per cent. As usually defined, the ED50 is the midpoint of the dose-response relation.
